Experimental data: ChEMBL document CHEMBL1147679, “Differential inhibition of group IVA and group VIA phospholipases A2 by 2-oxoamides” (2006)
Calls of active or inactive are those of the source. The calls are words filed in the database; no cut-off is given here.

How the values were obtained:
[1] = target: T1, 85/88 kDa calcium-independent phospholipase A2 (Homo sapiens) (UniProt O60733); test: Inhibition of group 6A iPLA2 at 0.091 mole fraction
T1 sequence (whole entry): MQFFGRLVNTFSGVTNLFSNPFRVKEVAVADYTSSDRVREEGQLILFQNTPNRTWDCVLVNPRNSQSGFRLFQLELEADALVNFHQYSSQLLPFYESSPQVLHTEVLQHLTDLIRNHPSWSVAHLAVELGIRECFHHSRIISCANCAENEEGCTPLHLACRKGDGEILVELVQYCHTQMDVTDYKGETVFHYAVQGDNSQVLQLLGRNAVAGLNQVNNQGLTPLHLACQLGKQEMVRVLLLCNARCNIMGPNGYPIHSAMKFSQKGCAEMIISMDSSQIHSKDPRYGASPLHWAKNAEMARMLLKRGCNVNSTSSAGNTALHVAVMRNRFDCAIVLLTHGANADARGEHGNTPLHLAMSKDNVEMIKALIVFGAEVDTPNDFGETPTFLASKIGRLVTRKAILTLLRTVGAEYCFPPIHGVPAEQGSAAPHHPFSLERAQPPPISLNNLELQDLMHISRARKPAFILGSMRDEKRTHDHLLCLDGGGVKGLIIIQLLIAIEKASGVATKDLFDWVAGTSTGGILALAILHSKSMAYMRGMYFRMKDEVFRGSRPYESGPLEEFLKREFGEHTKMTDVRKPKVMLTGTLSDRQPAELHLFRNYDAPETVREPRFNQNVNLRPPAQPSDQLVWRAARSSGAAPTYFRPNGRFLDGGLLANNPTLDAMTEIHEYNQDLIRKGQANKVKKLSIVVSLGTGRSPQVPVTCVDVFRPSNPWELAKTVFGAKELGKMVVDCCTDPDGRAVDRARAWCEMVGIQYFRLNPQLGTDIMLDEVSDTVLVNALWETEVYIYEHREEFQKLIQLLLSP
How it was run: (§1)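 Recombinant human GVIA-2 iPLA2 (His-tagged) was expressed in Sf9 cells by baculovirus and purified on Ni-NTA. Enzyme (190 ng) acted on mixed micelles of 100 µM DPPC with [14C]-palmitoyl PC tracer and 400 µM Triton X-100, in HEPES pH 7.5 with EDTA, DTT and ATP and 1% DMSO. Runs were 30 min at 40 °C, read by modified Dole assay. XI(50) (mole fraction) came from a logarithmic or linear fit; highest dose 0.091 mole fraction.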

[2] = target: T2, Cytosolic phospholipase A2 (Homo sapiens) (UniProt P47712); test: Inhibition of group 4A cPLA2
T2 sequence (whole entry): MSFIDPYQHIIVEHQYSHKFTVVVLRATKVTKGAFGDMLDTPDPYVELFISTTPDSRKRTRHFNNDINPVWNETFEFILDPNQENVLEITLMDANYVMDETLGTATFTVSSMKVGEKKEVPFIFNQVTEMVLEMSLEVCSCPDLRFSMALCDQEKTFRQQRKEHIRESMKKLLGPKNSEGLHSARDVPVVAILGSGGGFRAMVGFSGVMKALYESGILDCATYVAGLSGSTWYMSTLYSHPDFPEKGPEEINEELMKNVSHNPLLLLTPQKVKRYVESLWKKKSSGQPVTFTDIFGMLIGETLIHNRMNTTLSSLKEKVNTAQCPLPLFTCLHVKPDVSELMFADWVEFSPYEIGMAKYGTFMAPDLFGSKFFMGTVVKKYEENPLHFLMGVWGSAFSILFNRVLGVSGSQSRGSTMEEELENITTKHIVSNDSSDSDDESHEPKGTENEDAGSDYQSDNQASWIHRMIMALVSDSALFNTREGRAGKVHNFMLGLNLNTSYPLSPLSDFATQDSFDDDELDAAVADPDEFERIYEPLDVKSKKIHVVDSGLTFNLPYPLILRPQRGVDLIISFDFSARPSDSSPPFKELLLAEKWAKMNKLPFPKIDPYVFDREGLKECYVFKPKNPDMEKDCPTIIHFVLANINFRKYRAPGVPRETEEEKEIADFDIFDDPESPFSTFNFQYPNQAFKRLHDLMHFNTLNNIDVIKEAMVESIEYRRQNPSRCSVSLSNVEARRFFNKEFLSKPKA
How it was run: (§2)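 Native human GIVA cPLA2 (10 ng) was assayed in 100 mM HEPES pH 7.5 with 80 µM CaCl2, 0.1 mg/mL fatty-acid-free BSA and 2 mM DTT. Substrate was 97 µM 1-palmitoyl-2-[14C]-arachidonoyl PC with 3 µM PIP2 and 400 µM Triton X-100 micelles, plus 1% DMSO. Runs were 30 min at 40 °C, read by modified Dole assay. Potency is XI(50) in surface mole fraction; highest dose 0.091 mole fraction.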

[3] = system: RAW264.7; test: Inhibition of LPS-stimulated prostaglandin PGE2 production in mouse RAW 264.7 macrophage-like cell line; format: functional
How it was run: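 RAW 264.7 cells in DMEM/10% FCS were plated at 5×10^5 per well, allowed to adhere 24 h, then held serum-free 18 h. Inhibitors, in DMSO (<0.5% v/v) diluted into serum-free medium, were added 30 min before 100 ng/mL E. coli 0111:B4 LPS for 24 h. Medium PGE2 was quantified by LC-MS (negative ESI, MRM) against a deuterated PGE2 internal standard.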

[4] = target: T1, 85/88 kDa calcium-independent phospholipase A2 (Homo sapiens); test: Inhibition of group 6A iPLA2; how it was run: as §1
[5] = target: T2, Cytosolic phospholipase A2 (Homo sapiens); test: Inhibition of group 4A cPLA2 at 0.091 mole fraction; how it was run: as §2
[6] = target: T2, Cytosolic phospholipase A2 (Homo sapiens); test: Inhibition of group 4A cPLA2 at 0.01 mole fraction
[7] = target: T1, 85/88 kDa calcium-independent phospholipase A2 (Homo sapiens); test: Inhibition of group 6A iPLA2 at 0.02 mole fraction

SMILES	inhibition [1]	XI50 (mole fraction) [2]	inhibition [5]	further results
CCCCCCCC/C=C\CCCCCCCC(=O)C(=O)NCCCC(=O)O	0%	0.011		
CCCCCCCC/C=C\CCCCCCCC(=O)C(=O)NCCCC(=O)OC		0.012		Inhibition [3]: 40%; XI50 (mole fraction) [4]: 0.067
CCCCCCCCCCCCCCC(=O)C(=O)NCCCC(=O)O	0%	0.017		
CCCCCCCCCCCCCCC(=O)C(=O)N[C@H](/C=C/C(=O)O)CCCC	0%	0.003		
NC(=O)C(=O)CCCCc1ccccc1	0%		0%	
O=C(O)CCCNC(=O)C(=O)CCCCc1ccccc1	0%		0%	
CCCCCCCCCCCCCCC(=O)C(=O)NCCCC(=O)OC	25%		0%	inhibition [3]: inactive
CCCCCCCCCCCCCCCCNC(=O)C(=O)CC				inhibition [6]: 0%; inhibition [7]: 25%
CCCCCCCCCCCCCC(=O)C(N)=O				inhibition [6]: 0%; inhibition [7]: 0%
COC(=O)CCCNC(=O)C(=O)CCCc1ccccc1	0%		0%	
COC(=O)CCCNC(=O)C(=O)CCCCc1ccccc1	0%		0%	
O=C(O)CCCNC(=O)C(=O)CCCc1ccccc1	0%		0%	
CCCCCCCCCCCCCCC(=O)C(=O)NCCCCCC				inhibition [6]: 0%; inhibition [7]: 25%
CCCCCCCCCCCCCCC(=O)C(=O)N[C@@H](/C=C/C(=O)OC)CCCC		0.018		Inhibition [3]: 40%; XI50 (mole fraction) [4]: 0.032
